Results reported in ChEMBL document CHEMBL1275417, “Biological activities of novel gyrase inhibitors of the aminocoumarin class” (Antimicrob Agents Chemother, 2008).
Values after ≈ are worked out from the molar mass of the structure shown. Active and inactive are the calls of the source. No cut-off for these calls is given here.

Tests used:
[1] = molecular target: T1, Cell division inhibitor SulA (Escherichia coli K-12) (UniProt P0AFZ5); assay: Inhibition of Escherichia coli K-12 DNA sulA expressed in Escherichia coli DC2 assessed as compound concentration required for => 4-fold induction of luxCDABE operon by reported gene assay
T1 sequence (whole entry): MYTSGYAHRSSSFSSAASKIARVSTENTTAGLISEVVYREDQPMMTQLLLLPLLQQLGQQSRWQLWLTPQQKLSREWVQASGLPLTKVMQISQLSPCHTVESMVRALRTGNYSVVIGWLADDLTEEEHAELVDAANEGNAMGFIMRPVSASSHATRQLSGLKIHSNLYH
Procedure, shortened: (§1)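 E. coli DC2 carrying a gyrA or sulA promoter–luxCDABE (Photorhabdus) fusion plasmid. Grown overnight at 37°C in LB with 2 μg/ml tetracycline, then diluted 1:100 in LB without tetracycline and precultured 1.5 h at 37°C. Compounds were added from DMSO stocks to 1% final DMSO and incubated 5 h at 37°C. Bioluminescence was divided by A595, and induction factor is the treated/untreated ratio. The value is the lowest test concentration giving ≥4-fold induction.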

Escherichia coli [2] = assay: Antibacterial activity against Escherichia coli ATCC 25922 by broth microdilution method; format: functional
DNA gyrase subunit B = DNA gyrase subunit B (Escherichia coli, UniProt P0AES6); assay: Inhibition of Escherichia coli JM109 DNA gyrase subunit B assessed as ATP hydrolysis by ATPase assay
Escherichia coli [3] = assay: Antibacterial activity against Escherichia coli UB1005 by broth microdilution method; format: functional
Staphylococcus aureus [4] = assay: Antibacterial activity against Staphylococcus aureus ATCC 29213 by broth microdilution method; format: functional
Pseudomonas aeruginosa [5] = assay: Antibacterial activity against Pseudomonas aeruginosa K799/WT by broth microdilution method; format: functional
Streptococcus pneumoniae [6] = assay: Antibacterial activity against Streptococcus pneumoniae SL336-T by broth microdilution method; format: functional
[7] = molecular target: DNA gyrase (Escherichia coli); assay: Inhibition of Escherichia coli JM109 DNA gyrase assessed as DNA triple helix formation by supercoiling assay
Pseudomonas aeruginosa [8] = assay: Antibacterial activity against Pseudomonas aeruginosa K799/61 by broth microdilution method; format: functional
Escherichia coli [9] = assay: Antibacterial activity against Escherichia coli DC2 by broth microdilution method; format: functional
Klebsiella pneumoniae = assay: Antibacterial activity against Klebsiella pneumoniae ATCC 27736 by broth microdilution method; format: functional
Streptococcus pneumoniae [10] = assay: Antibacterial activity against Streptococcus pneumoniae ATCC 49619 by broth microdilution method; format: functional
Enterococcus faecalis = assay: Antibacterial activity against Enterococcus faecalis ATCC 29212 by broth microdilution method; format: functional
Streptococcus pneumoniae [11] = assay: Antibacterial activity against Streptococcus pneumoniae TUPELO by broth microdilution method; format: functional
Pseudomonas aeruginosa [12] = assay: Antibacterial activity against Pseudomonas aeruginosa ATCC 27853 by broth microdilution method; format: functional
Staphylococcus aureus [13] = assay: Antibacterial activity against Staphylococcus aureus 80CR5 by broth microdilution method; format: functional
[14] = molecular target: DNA gyrase subunit A (Escherichia coli K-12) (UniProt P0AES4); assay: Inhibition of Escherichia coli K-12 DNA gyrase A expressed in Escherichia coli DC2 assessed as compound concentration required for => 4-fold induction of luxCDABE operon by reported gene assay; procedure, shortened: as §1
Staphylococcus aureus [15] = assay: Antibacterial activity against Staphylococcus aureus ATCC 43300 by broth microdilution method; format: functional
Enterococcus faecium = assay: Antibacterial activity against Enterococcus faecium ATCC 19434 by broth microdilution method; format: functional

Compound | Activity [1] | MIC (Escherichia coli [2]) | IC50 (DNA gyrase subunit B) | MIC (Escherichia coli [3]) | MIC (Staphylococcus aureus [4]) | MIC (Pseudomonas aeruginosa [5]) | MIC (Streptococcus pneumoniae [6]) | IC50 [7] | MIC (Pseudomonas aeruginosa [8]) | MIC (Escherichia coli [9]) | MIC (Klebsiella pneumoniae) | MIC (Streptococcus pneumoniae [10]) | MIC (Enterococcus faecalis) | MIC (Streptococcus pneumoniae [11]) | MIC (Pseudomonas aeruginosa [12]) | MIC (Staphylococcus aureus [13]) | Activity [14] | MIC (Staphylococcus aureus [15]) | MIC (Enterococcus faecium)
CO[C@@H]1[C@@H](OC(=O)c2ccc(C)[nH]2)[C@@H](O)[C@H](Oc2ccc3c(O)c(NC(=O)/C=C/c4ccccc4)c(=O)oc3c2Cl)OC1(C)C | 3.1 µM | > 32 µg/mL | 90 nM | > 32 µg/mL | 0.25 µg/mL (≈ 0.391 µM) | > 32 µg/mL | 16 µg/mL (≈ 25 µM) | 34 nM | 4 µg/mL (≈ 6.26 µM) | 32 µg/mL (≈ 50.1 µM) | > 32 µg/mL | 8 µg/mL (≈ 12.5 µM) | 16 µg/mL (≈ 25 µM) | 16 µg/mL (≈ 25 µM) | > 32 µg/mL | > 32 µg/mL | 6.3 µM | 1 µg/mL (≈ 1.56 µM) | > 32 µg/mL
CO[C@@H]1[C@@H](OC(=O)c2ccc(C)[nH]2)[C@@H](O)[C@H](Oc2ccc3c(O)c(NC(=O)c4cc(C)c(O)c(C)c4)c(=O)oc3c2)OC1(C)C | inactive | > 32 µg/mL | 229 nM | > 32 µg/mL | 4 µg/mL (≈ 6.42 µM) | > 32 µg/mL | 16 µg/mL (≈ 25.7 µM) | 120 nM | 8 µg/mL (≈ 12.8 µM) | > 32 µg/mL | > 32 µg/mL | 8 µg/mL (≈ 12.8 µM) | 16 µg/mL (≈ 25.7 µM) | 16 µg/mL (≈ 25.7 µM) | > 32 µg/mL | > 32 µg/mL | > 100 µM | 4 µg/mL (≈ 6.42 µM) | > 32 µg/mL
COc1cc(/C=C/C(=O)Nc2c(O)c3ccc(O[C@@H]4OC(C)(C)[C@H](OC)[C@@H](OC(=O)c5ccc(C)[nH]5)[C@H]4O)c(Cl)c3oc2=O)ccc1O | 3.1 µM | > 32 µg/mL | 263 nM | > 32 µg/mL | 0.5 µg/mL (≈ 0.73 µM) | > 32 µg/mL | 8 µg/mL (≈ 11.7 µM) | 43 nM | 2 µg/mL (≈ 2.92 µM) | 16 µg/mL (≈ 23.4 µM) | > 32 µg/mL | 8 µg/mL (≈ 11.7 µM) | 32 µg/mL (≈ 46.7 µM) | 16 µg/mL (≈ 23.4 µM) | > 32 µg/mL | > 32 µg/mL | 6.3 µM | 0.5 µg/mL (≈ 0.73 µM) | > 32 µg/mL
CO[C@@H]1[C@@H](OC(=O)c2ccc(C)[nH]2)[C@@H](O)[C@H](Oc2ccc3c(O)c(NC(=O)/C=C/c4ccc(O)c(Cl)c4)c(=O)oc3c2Cl)OC1(C)C | 25 µM |  | 137 nM |  |  |  |  | 32 nM |  |  |  |  |  |  |  |  | 25 µM |  | 
COc1cc(C(=O)Nc2c(O)c3ccc(O[C@@H]4OC(C)(C)[C@H](OC)[C@@H](OC(=O)c5ccc(C)[nH]5)[C@H]4O)cc3oc2=O)ccc1O | 25 µM |  | 185 nM |  |  |  |  | 75 nM |  |  |  |  |  |  |  |  | 25 µM |  | 
CO[C@@H]1[C@@H](O)[C@@H](OC(=O)c2ccc(C)[nH]2)[C@H](Oc2ccc3c(O)c(NC(=O)c4ccc(N)c(C)c4)c(=O)oc3c2C)OC1(C)C | 100 µM |  | 784 nM |  |  |  |  | 190 nM |  |  |  |  |  |  |  |  | > 100 µM |  | 

Now those with a lower IC50 (DNA gyrase subunit B), led by results:

Activity [1] | MIC (Escherichia coli [2]) | IC50 (DNA gyrase subunit B) | MIC (Escherichia coli [3]) | MIC (Staphylococcus aureus [4]) | MIC (Pseudomonas aeruginosa [5]) | MIC (Streptococcus pneumoniae [6]) | IC50 [7] | MIC (Pseudomonas aeruginosa [8]) | MIC (Escherichia coli [9]) | MIC (Klebsiella pneumoniae) | MIC (Streptococcus pneumoniae [10]) | MIC (Enterococcus faecalis) | MIC (Streptococcus pneumoniae [11]) | MIC (Pseudomonas aeruginosa [12]) | MIC (Staphylococcus aureus [13]) | Activity [14] | MIC (Staphylococcus aureus [15]) | MIC (Enterococcus faecium) | Compound
1.6 µM | > 32 µg/mL | 84 nM | > 32 µg/mL | ≤ 0.06 µg/mL | > 32 µg/mL | 2 µg/mL (≈ 3.07 µM) | 19 nM | 0.5 µg/mL (≈ 0.768 µM) | 8 µg/mL (≈ 12.3 µM) | > 32 µg/mL | 2 µg/mL (≈ 3.07 µM) | 16 µg/mL (≈ 24.6 µM) | 4 µg/mL (≈ 6.15 µM) | > 32 µg/mL | 32 µg/mL (≈ 49.2 µM) | 3.1 µM | ≤ 0.06 µg/mL | > 32 µg/mL | CCCc1cc(C(=O)Nc2c(O)c3ccc(O[C@@H]4OC(C)(C)[C@H](OC)[C@@H](OC(=O)c5ccc(C)[nH]5)[C@H]4O)c(C)c3oc2=O)ccc1O
12.5 µM | > 32 µg/mL | 86 nM | > 32 µg/mL | ≤ 0.06 µg/mL | > 32 µg/mL | 2 µg/mL (≈ 3.13 µM) | 25 nM | 2 µg/mL (≈ 3.13 µM) | 16 µg/mL (≈ 25.1 µM) | > 32 µg/mL | 1 µg/mL (≈ 1.57 µM) | 8 µg/mL (≈ 12.5 µM) | 4 µg/mL (≈ 6.26 µM) | > 32 µg/mL | > 32 µg/mL | 12.5 µM | 0.25 µg/mL (≈ 0.391 µM) | > 32 µg/mL | COc1cc(C(=O)Nc2c(O)c3ccc(O[C@@H]4OC(C)(C)[C@H](OC)[C@@H](OC(=O)c5ccc(C)[nH]5)[C@H]4O)c(C)c3oc2=O)ccc1O
